Experimental findings from ChEMBL document CHEMBL1143707, “7-Arylpiperazinylalkyl and 7-tetrahydroisoquinolinylalkyl derivatives of 8-alkoxy-purine-2,6-dione and some of their purine-2,6,8-trione analogs as 5-HT(1A), 5-HT(2A), and 5-HT(7) serotonin receptor ligands” (Bioorg Med Chem, 2007) are described below.

pKi: −log10 of the molar value.

A word on the pKi: it is the Ki on a negative log10 scale, so that one unit is a factor of ten. A higher pKi goes with a small Ki.

For experiment [1], the system named is Mus musculus. The experiment can be described thus: Decrease in body temperature in Swiss Albino mouse at 5 mg/kg, sc after 30 mins relative control. Type of experiment: functional. To be noted: route subcutaneous. The method, boiled down: (§1)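 Male Albino Swiss mice (24-28 g); drug dissolved in saline, injected sc at 10 mL/kg. Rectal temperature recorded with a thermometer at 30 and 60 min after injection. Result expressed as change (Δt) from basal temperature taken at the start of the experiment; n = 8 per group; mean ± SEM versus vehicle.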

Experiment [2] relates to Mus musculus. Briefly: Effect on compound induced hypothermia in Swiss Albino mouse at 5 mg/kg, sc in presence of 0.1 mg/kg WAY 100635 after 30 mins relative to control. In kind it is functional. An outline of the steps:
(§2)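 Male Albino Swiss mice. WAY 100635 (0.1 mg/kg sc, in distilled water) given 15 min before the agonist (5 mg/kg sc, in saline). Rectal temperature recorded 30 and 60 min after agonist and expressed as Δt from basal; n = 8 per group; compared with vehicle + agonist group.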

Experiment [3] has as its system Mus musculus. Briefly: Decrease in body temperature in Swiss Albino mouse at 5 mg/kg, sc after 60 mins relative control. Type of experiment: functional. Conditions: route subcutaneous. The method, boiled down: as §1
Experiment [4] concerns Mus musculus. Briefly: Effect on compound induced hypothermia in Swiss Albino mouse at 5 mg/kg in presence of 0.1 mg/kg WAY 100635 after 60 mins relative to control. Type of experiment: functional. The method, boiled down:
as §2

Experiment [5] has as its system Mus musculus. The experiment can be described thus: Locomotor activity in Swiss Albino mouse assessed as number of crossings in 6 mins at 5 mg/kg, ip administered 30 mins before the test. In kind it is functional. To be noted: route intraperitoneal. An outline of the steps:
(§3)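 Male Albino Swiss mice dosed ip 30 min before test (compound in 1% Tween 80; imipramine in distilled water); individual cages with IR beam sensors, consecutive beam breaks scored as ambulatory counts during first 6 min and over a 30-min session; n = 10/group; mean ± SEM.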

For experiment [6], the system named is Mus musculus. The experiment can be described thus: Antidepressant activity in Swiss Albino mouse assessed as immobility time during final 4 mins of 6 mins session at 5 mg/kg, ip administered 30 mins before the test in forced-swimming test. Type of experiment: functional. Conditions: route intraperitoneal. The method, boiled down:
(§4)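 Male Albino Swiss mice (24-28 g), ip in 1% aqueous Tween 80 suspension (10 mL/kg), 30 min pretest; single glass cylinder (25 cm high, 10 cm diameter), 6 cm water at 23–25 °C for 6 min; immobility (floating, minimal head-keeping movements) timed over final 4 min; n = 9-10/group; mean ± SEM.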

Experiment [7] relates to Mus musculus. The experiment can be described thus: Antidepressant activity in Swiss Albino mouse assessed as immobility time during final 4 mins of 6 mins session at 20 mg/kg, ip administered 30 mins before the test in forced-swimming test. In kind it is functional. To be noted: route intraperitoneal. An outline of the steps:
as §4

Experiment [8] relates to Mus musculus. Briefly: Locomotor activity in Swiss Albino mouse assessed as number of crossings in 30 mins at 20 mg/kg, ip administered 30 mins before the test. In kind it is functional. Conditions: route intraperitoneal. An outline of the steps: as §3
Experiment [9] has as its system Mus musculus. The experiment can be described thus: Locomotor activity in Swiss Albino mouse assessed as number of crossings in 30 mins at 10 mg/kg, ip administered 30 mins before the test. Type of experiment: functional. To be noted: route intraperitoneal. An outline of the steps: as §3
In experiment [10] the test system is Mus musculus. The experiment can be described thus: Antidepressant activity in Swiss Albino mouse assessed as immobility time during final 4 mins of 6 mins session at 10 mg/kg, ip administered 30 mins before the test in forced-swimming test. Type of experiment: functional. To be noted: route intraperitoneal. An outline of the steps:
as §4

For experiment [11], the target named is 5-hydroxytryptamine receptor 7 (Rattus norvegicus, UniProt P32305). Briefly: Displacement of [3H]5CT from 5HT7 receptor in Wistar rat hyphalamic membrane. Type of experiment: cell membranes.
Chain of 5-hydroxytryptamine receptor 7 (P32305 whole entry): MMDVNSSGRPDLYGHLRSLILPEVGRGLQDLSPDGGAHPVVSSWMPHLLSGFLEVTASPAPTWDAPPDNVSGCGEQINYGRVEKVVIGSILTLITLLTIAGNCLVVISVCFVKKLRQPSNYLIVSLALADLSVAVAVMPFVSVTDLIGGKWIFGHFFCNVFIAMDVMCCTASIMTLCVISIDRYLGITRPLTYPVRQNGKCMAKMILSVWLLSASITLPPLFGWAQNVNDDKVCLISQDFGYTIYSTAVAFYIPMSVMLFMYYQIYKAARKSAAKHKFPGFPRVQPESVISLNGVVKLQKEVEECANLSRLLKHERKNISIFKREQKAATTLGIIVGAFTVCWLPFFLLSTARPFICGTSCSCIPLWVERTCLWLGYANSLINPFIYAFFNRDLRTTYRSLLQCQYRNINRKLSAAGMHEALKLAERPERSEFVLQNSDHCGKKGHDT
For experiment [12], the system named is Mus musculus. The experiment can be described thus: Anxiolytic activity in Swiss Albino mouse assessed as number of punished crossings for 60 secs at 10 mg/kg, ip administered 30 mins before the test in four-plate test. Conditions: route intraperitoneal. In kind it is functional. The method, boiled down:
(§5)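 Male Albino Swiss mice (24-28 g), ip in 1% Tween 80 (10 mL/kg) 30 min before test; box with four metal floor plates, 120 V for 0.5 s on each plate-to-plate crossing after 15 s free exploration, 3 s shock-free if running continues; punished crossings counted over 60 s; n = 9-10/group; mean ± SEM.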

In experiment [13] the test system is Mus musculus. The experiment can be described thus: Decrease in body temperature in Swiss Albino mouse at 2.5 mg/kg, ip administered 30 mins before the test measured after 120 mins relative to control. Type of experiment: functional. To be noted: route intraperitoneal. The method, boiled down:
(§6)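 Male Albino Swiss mice (24-28 g) given compound ip in 1% aqueous Tween 80 (10 mL/kg); rectal temperature read at 30, 60, 90 and 120 min post-dose; Δt versus basal temperature taken at start (initial ~36.0 °C); n = 8/group; mean ± SEM.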

The subject of experiment [14] is Mus musculus. Briefly: Decrease in body temperature in Swiss Albino mouse at 2.5 mg/kg, ip administered 30 mins before the test measured after 90 mins relative to control. To be noted: route intraperitoneal. In kind it is functional. The method, boiled down: as §6
Experiment [15] deals with Mus musculus. The experiment can be described thus: Anxiolytic activity in Swiss Albino mouse assessed as number of punished crossings for 60 secs at 2.5 mg/kg, ip administered 30 mins before the test in four-plate test. In kind it is functional. To be noted: route intraperitoneal. The method, boiled down:
as §5

The test system of experiment [16] is Mus musculus. Briefly: Locomotor activity in Swiss Albino mouse assessed as number of crossings in 30 mins at 5 mg/kg, ip administered 30 mins before the test. In kind it is functional. To be noted: route intraperitoneal. The method, boiled down: as §3
Experiment [17] concerns Mus musculus. The experiment can be described thus: Decrease in body temperature in Swiss Albino mouse at 2.5 mg/kg, ip administered 30 mins before the test measured after 30 mins relative to control. In kind it is functional. To be noted: route intraperitoneal. An outline of the steps:
as §6

Experiment [18] has as its system Mus musculus. Briefly: Effect on compound induced hypothermia in Swiss Albino mouse at 2.5 mg/kg, ip in presence of 0.1 mg/kg WAY 100635 after 30 mins relative to control. In kind it is functional. The method, boiled down: (§7)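 Male Albino Swiss mice; WAY 100635 0.1 mg/kg sc (in distilled water) 15 min before ip compound (1% Tween 80); rectal temperature at 30 and 60 min after compound; Δt from basal; n = 8/group; mean ± SEM.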

In experiment [19] the test system is Mus musculus. The experiment can be described thus: Antidepressant activity in Swiss Albino mouse assessed as immobility time during final 4 mins of 6 mins session at 2.5 mg/kg, ip administered 30 mins before the test in forced-swimming test. Conditions: route intraperitoneal. In kind it is functional. An outline of the steps: as §4
The test system of experiment [20] is Mus musculus. Briefly: Decrease in body temperature in Swiss Albino mouse at 2.5 mg/kg, ip administered 30 mins before the test measured after 60 mins relative to control. Type of experiment: functional. To be noted: route intraperitoneal. An outline of the steps:
as §6

The test system of experiment [21] is Mus musculus. The experiment can be described thus: Decrease in body temperature in Swiss Albino mouse at 5 mg/kg, ip administered 30 mins before the test measured after 90 mins relative to control. Type of experiment: functional. To be noted: route intraperitoneal. An outline of the steps: as §6
Experiment [22] relates to Mus musculus. The experiment can be described thus: Decrease in body temperature in Swiss Albino mouse at 5 mg/kg, ip administered 30 mins before the test measured after 120 mins relative to control. To be noted: route intraperitoneal. In kind it is functional. An outline of the steps:
as §6

For experiment [23], the target named is T1, 5-hydroxytryptamine receptor 1A (Rattus norvegicus, UniProt P19327).
T1 sequence (P19327 whole entry): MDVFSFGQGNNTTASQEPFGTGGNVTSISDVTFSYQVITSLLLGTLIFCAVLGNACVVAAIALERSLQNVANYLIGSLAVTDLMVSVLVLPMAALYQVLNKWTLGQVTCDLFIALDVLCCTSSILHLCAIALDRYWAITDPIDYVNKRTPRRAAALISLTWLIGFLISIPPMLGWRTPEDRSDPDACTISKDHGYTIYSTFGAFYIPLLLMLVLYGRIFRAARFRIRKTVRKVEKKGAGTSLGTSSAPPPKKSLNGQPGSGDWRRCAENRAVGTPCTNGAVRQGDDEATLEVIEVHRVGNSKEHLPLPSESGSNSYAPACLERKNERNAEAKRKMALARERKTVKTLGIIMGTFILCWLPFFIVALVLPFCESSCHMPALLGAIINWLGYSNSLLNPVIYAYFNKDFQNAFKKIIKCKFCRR
Briefly: Displacement of [3H]8-OH-DPAT from rat brain 5HT1A receptor. The method, boiled down: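 Rat hippocampal membranes; 1 nM [3H]-8-OH-DPAT; nonspecific binding with 10 μM 5-HT; 8–10 competitor concentrations in triplicate, ≥3 experiments; GF/B filtration, ice-cold buffer washes, scintillation counting; Ki by nonlinear regression with Cheng–Prusoff.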
On the technique in general: In a radioligand displacement assay an active substance lowers the binding of a labelled ligand.

In experiment [24] the target is 5-hydroxytryptamine receptor 2A (Rattus norvegicus, UniProt P14842). Briefly: Displacement of [3H]ketanserin from rat brain 5HT2A receptor. An outline of the steps: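 Rat brain membranes; 0.6 nM [3H]-ketanserin; nonspecific binding with 1 μM methysergide; 8–10 competitor concentrations in triplicate, ≥3 experiments; GF/B filtration, scintillation counting; Ki via Cheng–Prusoff.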
Chain of 5-hydroxytryptamine receptor 2A (P14842 whole entry): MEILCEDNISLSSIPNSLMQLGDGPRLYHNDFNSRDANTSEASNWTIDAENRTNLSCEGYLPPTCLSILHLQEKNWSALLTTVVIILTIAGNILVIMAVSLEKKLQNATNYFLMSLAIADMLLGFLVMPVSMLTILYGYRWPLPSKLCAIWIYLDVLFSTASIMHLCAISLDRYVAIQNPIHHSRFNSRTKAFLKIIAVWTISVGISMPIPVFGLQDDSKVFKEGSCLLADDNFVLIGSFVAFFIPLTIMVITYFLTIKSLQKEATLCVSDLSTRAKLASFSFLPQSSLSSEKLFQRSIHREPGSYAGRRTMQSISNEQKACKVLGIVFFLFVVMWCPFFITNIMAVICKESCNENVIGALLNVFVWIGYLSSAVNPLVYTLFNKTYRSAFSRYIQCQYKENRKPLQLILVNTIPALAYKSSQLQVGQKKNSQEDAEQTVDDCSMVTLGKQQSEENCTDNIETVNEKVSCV

Experiment [25] concerns Mus musculus. Briefly: Decrease in body temperature in Swiss Albino mouse at 5 mg/kg, ip administered 30 mins before the test measured after 30 mins relative to control. Type of experiment: functional. To be noted: route intraperitoneal. The method, boiled down: as §6
The subject of experiment [26] is Mus musculus. Briefly: Locomotor activity in Swiss Albino mouse assessed as number of crossings in 6 mins at 10 mg/kg, ip administered 30 mins before the test. In kind it is functional. Conditions: route intraperitoneal. The method, boiled down: as §3
The test system of experiment [27] is Mus musculus. Briefly: Effect on compound induced hypothermia in Swiss Albino mouse at 2.5 mg/kg, ip in presence of 0.1 mg/kg WAY 100635 after 60 mins relative to control. Type of experiment: functional. The method, boiled down: as §7
In experiment [28] the test system is Mus musculus. The experiment can be described thus: Decrease in body temperature in Swiss Albino mouse at 5 mg/kg, ip administered 30 mins before the test measured after 60 mins relative to control. Type of experiment: functional. To be noted: route intraperitoneal. The method, boiled down:
as §6

Experiment [29] deals with Mus musculus. Briefly: Locomotor activity in Swiss Albino mouse assessed as number of crossings in 6 mins at 20 mg/kg, ip administered 30 mins before the test. In kind it is functional. Conditions: route intraperitoneal. The method, boiled down:
as §3

Experiment [30] has as its system Mus musculus. Briefly: Anxiolytic activity in Swiss Albino mouse assessed as number of punished crossings for 60 secs at 5 mg/kg, ip administered 30 mins before the test in four-plate test. In kind it is functional. Conditions: route intraperitoneal. An outline of the steps: as §5

In the case of `CCCN(CCC)C1CCc2cccc(O)c2C1` (stereo not given) [8-OH-DPAT], the Activity was -1 °C with Mus musculus [1], -0.1 °C in the experiment with Mus musculus [2], -0.7 °C with Mus musculus [3] and 0.1 °C in the experiment on Mus musculus [4].

Regarding `CCOc1nc2c(c(=O)n(C)c(=O)n2C)n1CCCCN1CCN(c2ccccc2OC)CC1.Cl`, the Activity in the experiment on Mus musculus [5] amounted to 125.5; with Mus musculus [6], 126.9 s; with Mus musculus [7], 178.2 s; in the experiment with Mus musculus [8], 19.5; in the experiment with Mus musculus [9] it was 193.4; in the experiment with Mus musculus [10], 122.6 s. Moreover, the Activity in the experiment with Mus musculus [12] is 3.8; in the experiment with Mus musculus [13], -0.7 °C; in the experiment on Mus musculus [14], -0.9 °C; in the experiment on Mus musculus [15] it was 4.1; in the experiment with Mus musculus [16] it was 325; in the experiment with Mus musculus [17], -1.5 °C. The Activity with Mus musculus [18] is -0.5 °C; in the experiment with Mus musculus [19], 154.4 s; with Mus musculus [20], -1 °C; with Mus musculus [21], -1.5 °C; with Mus musculus [22] it was -1.3 °C; with Mus musculus [25] it was -2.5 °C. Moreover, the Activity in the experiment on Mus musculus [26] was 56.2; in the experiment on Mus musculus [27] it was -0.3 °C; in the experiment on Mus musculus [28] it was -1.9 °C; in the experiment with Mus musculus [29] it was 11.1; with Mus musculus [30] it was 5.8. For the same molecule, the pKi in experiment [11] is 7.27; in experiment [23] it was 7.96; in [24] it was 6.60.
